According to ChEMBL document CHEMBL1124288, “Synthesis and analgesic properties of N-substituted trans-4a-aryldecahydroisoquinolines” (J Med Chem, 1988):

Assays:
[1] = tested on: Mus musculus; assay: Dose (sc) required for 50% reduction in frequency of writhing in mouse writhing analgesia test; format: functional
[2] = tested on: Rattus norvegicus; assay: Dose (sc) required for a 2-s increase in reaction time in rat tail heat analgesia test; format: functional
[3] = biological target: Mu-type opioid receptor (Rattus norvegicus, UniProt P33535); assay: Binding affinity to Opioid receptor mu 1 in rat brain using [3H]-NAL as radioligand; format: tissue-based
Procedure, shortened: (§1)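 μ sites labelled with [3H]naloxone in rat brain homogenates. The assay details are given in an earlier report.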

[4] = biological target: Kappa-type opioid receptor (Cavia porcellus, UniProt P41144); assay: Binding affinity to Opioid receptor kappa 1 in guinea pig cortex using [3H]EKC as radioligand
[5] = biological target: Kappa-type opioid receptor (Cavia porcellus) (UniProt P41144); assay: Percent displacement of [3H]EKC from Opioid receptor kappa 1 at 100 nM conc. of compound
[6] = biological target: Kappa-type opioid receptor (Cavia porcellus) (UniProt P41144); assay: Percent displacement of [3H]EKC from Opioid receptor kappa 1 at 1000 nM conc. of compound
[7] = biological target: Mu-type opioid receptor (Rattus norvegicus) (UniProt P33535); assay: Percent displacement of [3H]NAL from Opioid receptor mu 1 at 1000 nM conc. of compound
[8] = biological target: Mu-type opioid receptor (Rattus norvegicus) (UniProt P33535); assay: Binding affinity to Opioid receptor mu 1 in rat brain using [3H]NAL as radioligand; format: tissue-based; procedure, shortened: as §1
[9] = biological target: Kappa-type opioid receptor (Cavia porcellus) (UniProt P41144); assay: Percent displacement of [3H]EKC from Opioid receptor kappa 1 in guinea pig cortex at 100 nM conc. of compound
[10] = biological target: Mu-type opioid receptor (Rattus norvegicus) (UniProt P33535); assay: Percent displacement of [3H]-NAL from Opioid receptor mu 1 in rat brain at 1000 nM conc. of compound; format: tissue-based
[11] = biological target: Kappa-type opioid receptor (Cavia porcellus) (UniProt P41144); assay: Percent displacement of [3H]EKC from Opioid receptor kappa 1 in guinea pig cortex at 1000 nM conc. of compound
[12] = biological target: Mu-type opioid receptor (Rattus norvegicus) (UniProt P33535); assay: Binding affinity to mu opioid receptor in rat brain using [3H]NAL as radioligand; format: tissue-based; procedure, shortened: as §1
[13] = Mus musculus, sc, read-out: ED50

Sequence of Mu-type opioid receptor (P33535 whole entry): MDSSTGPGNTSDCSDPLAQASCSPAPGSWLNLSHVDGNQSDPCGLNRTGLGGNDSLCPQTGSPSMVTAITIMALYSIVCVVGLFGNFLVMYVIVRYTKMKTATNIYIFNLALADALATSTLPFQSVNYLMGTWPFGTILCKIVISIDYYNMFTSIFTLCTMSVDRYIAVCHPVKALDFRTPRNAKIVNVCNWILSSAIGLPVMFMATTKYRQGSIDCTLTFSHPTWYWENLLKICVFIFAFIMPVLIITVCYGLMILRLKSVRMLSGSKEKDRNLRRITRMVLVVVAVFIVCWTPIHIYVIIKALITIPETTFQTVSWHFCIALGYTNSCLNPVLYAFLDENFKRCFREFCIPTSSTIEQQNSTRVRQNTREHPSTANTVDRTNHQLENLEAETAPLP
Sequence of Mu-type opioid receptor (Rattus norvegicus) (P33535 whole entry): as above
Sequence of Kappa-type opioid receptor (P41144 whole entry): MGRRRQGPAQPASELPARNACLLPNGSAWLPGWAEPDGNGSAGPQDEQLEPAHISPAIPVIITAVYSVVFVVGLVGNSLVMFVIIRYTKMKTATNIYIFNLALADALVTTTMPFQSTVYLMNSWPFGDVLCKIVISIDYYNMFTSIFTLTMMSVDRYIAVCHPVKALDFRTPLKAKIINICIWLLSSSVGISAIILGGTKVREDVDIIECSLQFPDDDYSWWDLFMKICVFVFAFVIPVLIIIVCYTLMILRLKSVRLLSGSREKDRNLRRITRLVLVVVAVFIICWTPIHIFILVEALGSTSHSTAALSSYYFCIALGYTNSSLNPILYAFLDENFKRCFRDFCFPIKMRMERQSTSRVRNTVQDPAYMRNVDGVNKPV
Sequence of Kappa-type opioid receptor (Cavia porcellus) (P41144 whole entry): as above

Compound | ED50 [1, 13] | ED2sec [2] | Ki [3] | Ki [4] | further results
CCN1CCC2(c3cccc(O)c3)CCCC[C@H]2C1 (some centres not stated) | 18.2 mg/kg | >100 mg/kg | 29 nM | 529 nM | –
COc1cccc(C23CCCC[C@H]2CN(C)CC3)c1 (some centres not stated) | 1.2 mg/kg | 3.3 mg/kg | – | – | –
Oc1cccc(C23CCCC[C@H]2CN(CC2CCC2)CC3)c1 (some centres not stated) | 0.6 mg/kg | – | – | – | –
CCCN1CCC2(c3cccc(O)c3)CCCC[C@H]2C1 (some centres not stated) | 1.5 mg/kg | 1.3 mg/kg | – | – | –
CC(C)=CCN1CCC2(c3cccc(O)c3)CCCC[C@H]2C1 (some centres not stated) | 1 mg/kg | 1.5 mg/kg | – | – | –
C=CCN1CCC2(c3cccc(O)c3)CCCC[C@H]2C1 (some centres not stated) | 1 mg/kg | 1.4 mg/kg | – | – | –
CN1CCC2(c3ccccc3)CCCC[C@H]2C1 (some centres not stated) | 3.5 mg/kg | 8.8 mg/kg | – | – | –
Oc1cccc(C23CCCC[C@H]2CN(CCc2ccccc2)CC3)c1 (some centres not stated) | 0.3 mg/kg | 0.08 mg/kg | – | – | –
Oc1cccc(C23CCCC[C@H]2CN(CC2CC2)CC3)c1 (single isomer, unassigned; (+)) [listing 1 of 2 here] | – | >50 mg/kg | – | – | ED50 [1]: >50 mg/kg
CN1CCC2(c3cccc(O)c3)CCCC[C@H]2C1 (single isomer, unassigned; (+)) | – | 0.3 mg/kg | 0.96 nM | 61 nM | ED50 [1]: 0.4 mg/kg
C=CCN1CCC2(c3cccc(O)c3)CCCC[C@H]2C1 (single isomer, unassigned; (+)) | – | – | – | – | Displacement [5]: 2%; Displacement [6]: 16%; Displacement [7]: 42%; Displacement [8]: 15%
CCCN1CCC2(c3cccc(O)c3)CCCC[C@H]2C1 (single isomer, unassigned; (+)) | – | – | – | – | Displacement [9]: 4%; Displacement [10]: 83%; Displacement [8]: 43%
CCN1CCC2(c3cccc(O)c3)CCCC[C@H]2C1 (single isomer, unassigned; (+)) | – | – | – | – | Displacement [9]: 0%; Displacement [11]: 15%; Displacement [12]: 34%; Displacement [10]: 70%
Oc1cccc(C23CCCC[C@H]2CN(CC2CC2)CC3)c1 (single isomer, unassigned; (+)) [listing 2 of 2 here] | – | – | – | – | Displacement [9]: 5%; Displacement [11]: 32%; Displacement [10]: 35%; Displacement [8]: 4%
Oc1cccc(C23CCCC[C@H]2CN(CCc2ccccc2)CC3)c1 (single isomer, unassigned; (+)) | – | – | – | – | Displacement [9]: 8%; Displacement [11]: 53%; Displacement [10]: 74%; Displacement [8]: 19%
Oc1cccc(C23CCCC[C@H]2CN(CC2CC2)CC3)c1 (single isomer, unassigned; (-)) | – | 3 mg/kg | 4.2 nM | 2.5 nM | ED50 [1]: 2.2 mg/kg
CCCN1CCC2(c3cccc(O)c3)CCCC[C@H]2C1 (single isomer, unassigned; (-)) [listing 1 of 2 here] | – | – | 473 nM | – | –
CN1CCC2(c3cccc(O)c3)CCCC[C@H]2C1 (single isomer, unassigned; (-)) | – | 1.6 mg/kg | 8.9 nM | 433 nM | ED50 [1]: 2.1 mg/kg
Oc1cccc(C23CCCC[C@H]2CN(CCc2ccccc2)CC3)c1 (single isomer, unassigned; (-)) | – | – | 0.23 nM | 89 nM | –
CCCN1CCC2(c3cccc(O)c3)CCCC[C@H]2C1 (single isomer, unassigned; (-)) [listing 2 of 2 here] | – | – | – | – | Displacement [9]: 12%; Displacement [11]: 46%
CN1CCC2(c3cccc(O)c3)CCCC[C@H]2C1 (stereo in doubt; 13) | – | 0.4 mg/kg | – | – | ED50 [1]: 0.5 mg/kg
Oc1cccc(C23CCCC[C@H]2CN(CC2CC2)CC3)c1 (stereo in doubt; 29) | – | 5.6 mg/kg | – | – | ED50 [1]: 3.3 mg/kg
CC(C)=CCN1CC[C@]2(C)c3cc(O)ccc3C[C@H]1[C@H]2C [(+)-PENTAZOCINE] | 2 mg/kg | 2.6 mg/kg | 6.9 nM | 75 nM | –
C[C@H]1[C@H]2Cc3ccc(O)cc3[C@]1(C)CCN2CC1CC1 [CYCLAZOCINE] | 0.07 mg/kg | – | 1.2 nM | 1.3 nM | –
CN1CC[C@]23c4c5ccc(O)c4O[C@H]2[C@@H](O)C=C[C@H]3[C@H]1C5 [MORPHINE] | 0.9 mg/kg | 0.7 mg/kg | – | – | –
C=CCN1CC[C@]23c4c5ccc(O)c4O[C@H]2[C@@H](O)C=C[C@H]3[C@H]1C5 [NALORPHINE] | 0.7 mg/kg | >100 mg/kg | 6.5 nM | 15 nM | –
